According to ChEMBL document CHEMBL1255471, “Effects of inoculum, pH, and cations on the in vitro activity of fidaxomicin (OPT-80, PAR-101) against Clostridium difficile” (2010):
Converted amounts (≈) assume the structure as drawn.

Key:
Assay type in all cases: functional
Clostridioides difficile [1] = assay: Antibacterial activity against Clostridium difficile ATCC 700057 by CLSI agar dilution method using 10^5 to 10^8 CFU/ml inoculum
How it was run: (§1)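 CLSI agar dilution in a glove box (10% H2, 5% CO2, 85% N2). A ~10^8 CFU/ml suspension was serially diluted 10-fold to 10^5–10^8 CFU/ml and 2 μl was spotted (10^2–10^5 CFU/spot). Runs were done at least in duplicate; the mode was reported, or the higher value when replicates split evenly.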

Clostridioides difficile [2] = assay: Antibacterial activity against Clostridium difficile ATCC 700057 in presence of 57 mg/L of magnesium ion by CLSI agar dilution method
Clostridioides difficile [3] = assay: Ratio of MIC for Clostridium difficile ATCC 9689 at pH 7 to MIC for Clostridium difficile ATCC 9689 at pH 7.9 by CLSI agar dilution method
How it was run: (§2)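 Agar dilution MICs were measured over anaerobic pH 6.2–8.0. Media were buffered with 100 mM NaH2PO4 (pH 7) or TAPS (pH 8) and set in ambient air above the target pH. After 3 h equilibration in the chamber (5% CO2), anaerobic pH was checked with a flat-bottomed probe. The pH 8.0 run was repeated, and ratios were taken between MICs at the two pH values.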

Clostridioides difficile [4] = assay: Ratio of MIC for Clostridium difficile ATCC 700057 at pH 7 to MIC for Clostridium difficile ATCC 700057 at pH 7.9 by CLSI agar dilution method; how it was run: as §2
Clostridioides difficile [5] = assay: Antibacterial activity against Clostridium difficile ATCC 9689 in presence of 45 mg/L of calcium ion by CLSI agar dilution method
Clostridioides difficile [6] = assay: Antibacterial activity against Clostridium difficile ATCC 9689 in presence of 75 mg/L of calcium ion by CLSI agar dilution method
Clostridioides difficile [7] = assay: Antibacterial activity against Clostridium difficile ATCC 700057 in presence of 45 mg/L of calcium ion by CLSI agar dilution method
Clostridioides difficile [8] = assay: Ratio of MIC for Clostridium difficile ATCC 700057 at pH 6.2 to MIC for Clostridium difficile ATCC 700057 at pH 7.9 by CLSI agar dilution method; how it was run: as §2
Clostridioides difficile [9] = assay: Ratio of MIC for Clostridium difficile ATCC 700057 at pH 6 to MIC for Clostridium difficile ATCC 700057 at pH 8.1 by broth microdilution method
How it was run: (§3)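 Broth microdilution in brucella broth buffered at 10 or 100 mM with NaH2PO4·H2O (pH 7.0), MOPS (pH 8.0) or TAPS (pH 9.0), pH set in ambient air. Final anaerobic pH ranges were 6–7.6 (10 mM) and 6–8.1 (100 mM). Plates were equilibrated anaerobically for at least 3 h before inoculation. Data were pooled from three experiments, and ratios were taken between MICs at the two pH values.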

Clostridioides difficile [10] = assay: Antibacterial activity against Clostridium difficile ATCC 700057 in presence of 75 mg/L of calcium ion by CLSI agar dilution method
Clostridioides difficile [11] = assay: Antibacterial activity against Clostridium difficile ATCC 700057 in presence of 33 mg/L of calcium ion by CLSI agar dilution method
Clostridioides difficile [12] = assay: Antibacterial activity against Clostridium difficile ATCC 700057 in presence of 21 mg/L of magnesium ion by CLSI agar dilution method
Clostridioides difficile [13] = assay: Antibacterial activity against Clostridium difficile ATCC 700057 in presence of 30 mg/L of magnesium ion by CLSI agar dilution method
Clostridioides difficile [14] = assay: Antibacterial activity against Clostridium difficile ATCC 9689 by CLSI agar dilution method using 10^5 to 10^8 CFU/ml inoculum; how it was run: as §1
Clostridioides difficile [15] = assay: Antibacterial activity against Clostridium difficile ATCC 9689 in presence of 21 mg/L of magnesium ion by CLSI agar dilution method
Clostridioides difficile [16] = assay: Ratio of MIC for Clostridium difficile ATCC 9689 at pH 6.2 to MIC for Clostridium difficile ATCC 9689 at pH 7.9 by CLSI agar dilution method; how it was run: as §2
Clostridioides difficile [17] = assay: Antibacterial activity against Clostridium difficile ATCC 9689 in presence of 33 mg/L of calcium ion by CLSI agar dilution method
Clostridioides difficile [18] = assay: Antibacterial activity against Clostridium difficile ATCC 9689 in presence of 30 mg/L of magnesium ion by CLSI agar dilution method
Clostridioides difficile [19] = assay: Ratio of MIC for Clostridium difficile ATCC 700057 at pH 6 to MIC for Clostridium difficile ATCC 700057 at pH 7.5 by broth microdilution method; how it was run: as §3
Clostridioides difficile [20] = assay: Ratio of MIC for Clostridium difficile ATCC 9689 at pH 6 to MIC for Clostridium difficile ATCC 9689 at pH 7.5 by broth microdilution method; how it was run: as §3
Clostridioides difficile [21] = assay: Antibacterial activity against Clostridium difficile ATCC 9689 in presence of 57 mg/L of magnesium ion by CLSI agar dilution method
Clostridioides difficile [22] = assay: Ratio of MIC for Clostridium difficile ATCC 9689 at pH 6 to MIC for Clostridium difficile ATCC 9689 at pH 8.1 by broth microdilution method; how it was run: as §3

Structure (SMILES) | Ratio (Clostridioides difficile [9]) | MIC (Clostridioides difficile [11]) | MIC (Clostridioides difficile [12]) | MIC (Clostridioides difficile [15]) | MIC (Clostridioides difficile [17]) | Ratio (Clostridioides difficile [19]) | Ratio (Clostridioides difficile [20]) | Ratio (Clostridioides difficile [22]) | also measured
CCc1c(Cl)c(O)c(Cl)c(O)c1C(=O)O[C@H]1[C@H](O)[C@H](OC)[C@H](OC/C2=C\C=C\C[C@H](O)/C(C)=C/[C@H](CC)[C@@H](O[C@@H]3OC(C)(C)[C@@H](OC(=O)C(C)C)[C@H](O)[C@@H]3O)/C(C)=C/C(C)=C/C[C@@H]([C@@H](C)O)OC2=O)O[C@@H]1C [FIDAXOMICIN] | 16 | 0.125 µg/mL | 0.125 µg/mL | 0.063 µg/mL | 0.063 µg/mL | 8 | 8 | 16 | MIC (Clostridioides difficile [1]): 0.125 µg/mL (≈ 0.118 µM); MIC (Clostridioides difficile [2]): 0.125 µg/mL; Ratio (Clostridioides difficile [3]): 8; Ratio (Clostridioides difficile [4]): 8; MIC (Clostridioides difficile [5]): 0.063 µg/mL; MIC (Clostridioides difficile [6]): 0.063 µg/mL; MIC (Clostridioides difficile [7]): 0.125 µg/mL; Ratio (Clostridioides difficile [8]): 8; MIC (Clostridioides difficile [10]): 0.125 µg/mL; MIC (Clostridioides difficile [13]): 0.125 µg/mL; MIC (Clostridioides difficile [14]): 0.063 µg/mL (≈ 0.0595 µM); Ratio (Clostridioides difficile [16]): 8; MIC (Clostridioides difficile [18]): 0.063 µg/mL; MIC (Clostridioides difficile [21]): 0.063 µg/mL
CN[C@H](CC(C)C)C(=O)N[C@H]1C(=O)N[C@@H](CC(N)=O)C(=O)N[C@H]2C(=O)N[C@H]3C(=O)N[C@H](C(=O)N[C@H](C(=O)O)c4cc(O)cc(O)c4-c4cc3ccc4O)[C@H](O)c3ccc(c(Cl)c3)Oc3cc2cc(c3O[C@@H]2O[C@H](CO)[C@@H](O)[C@H](O)[C@H]2O[C@H]2C[C@](C)(N)[C@H](O)[C@H](C)O2)Oc2ccc(cc2Cl)[C@H]1O [VANCOMYCIN] | 16 | 1 µg/mL | 1 µg/mL | 1 µg/mL | 1 µg/mL | 8 | 8 | 16 | 
